Measurements of several laboratories.
Each line is one published result; the experiments were not run side by side.
IRAK4: Interleukin-1 receptor-associated kinase 4 (IRAK4, Homo sapiens, UniProt Q9NWZ3)
P2RY14: P2Y purinoceptor 14 (P2RY14, Homo sapiens, UniProt Q15391)
CYP2D6: Cytochrome P450 2D6 (CYP2D6, Homo sapiens, UniProt P10635)
TGFBR1: TGF-beta receptor type-1 (TGFBR1, Homo sapiens, UniProt P36897)

SMILES	target	test	conditions	IC50 [µM]
CNC(=O)c1ccccc1Nc1nc(Nc2ccc(CO)nc2)ncc1Cl	IRAK4	enzyme activity, inhibitor, radiometric		0.0208
O=C(O)c1cc(-c2ccc(-n3cc(CCOP(=O)(O)O)nn3)cc2)c2ccc(-c3ccc(C(F)(F)F)cc3)cc2c1	P2RY14	ligand displacement in cells, flow cytometry		1.34
C#Cc1cnc(Nc2ccc(CO)cc2)nc1Nc1ccccc1C(=O)NC	IRAK4	enzyme activity, inhibitor, radiometric		0.00051
CC(C)(C)NS(=O)(=O)c1cccc(C(=O)N2CC3(CCC4(CC4)CC3)c3cc(NS(C)(=O)=O)ccc32)c1	Kinesin-like protein KIF11 (KIF11, Homo sapiens, UniProt P52732)	ATPase activity, inhibitor		> 100
OCc1ccc(Nc2ncc(Cl)c(Nc3ccccc3-c3ncc[nH]3)n2)cc1	IRAK4	enzyme activity, inhibitor, radiometric		0.0849
CC(C)OC(=O)[C@H](Cc1c[nH]c2ccccc12)NC(=O)c1ccc2ncccc2c1	P2RY14	cAMP, antagonist		0.0106
CS(=O)(=O)c1ccccc1Nc1nc(Nc2ccnc(CO)c2)ncc1Cl	IRAK4	enzyme activity, inhibitor, radiometric		0.106
O=C(O)c1cc(-c2ccc(-c3c[nH]nn3)cc2)c2ccc(-c3ccc(C(F)(F)F)cc3)cc2c1	P2RY14	ligand displacement in cells, flow cytometry		0.00369
CS(=O)(=NC#N)c1ccccc1Nc1nc(Nc2ccc(CO)nc2)ncc1Cl (stereo not shown)	IRAK4	enzyme activity, inhibitor, radiometric		0.0189
CC(C)OC(=O)[C@H](Cc1c[nH]c2ccccc12)NC(=O)COc1ccccc1	P2RY14	cAMP, antagonist		0.0044
O=C(O)c1cc(-c2ccc(-n3ccnn3)cc2)c2ccc(-c3ccc(C(F)(F)F)cc3)cc2c1	P2RY14	ligand displacement in cells, flow cytometry		0.0244
CN(C)C(=O)c1cc2cnc(Nc3ccc(-c4ccc5c(=O)cc(N6CCOCC6)oc5c4)cc3)nc2n1C1CCCC1	CYP2D6	enzyme activity, inhibitor, fluorescence	pH 8	4.23
COc1ccc(OCC(=O)N[C@@H](Cc2c[nH]c3ccccc23)C(=O)OC(C)C)cc1	P2RY14	cAMP, antagonist		0.0156
O=C(O)c1cc(-c2ccc(-c3ccc(Cl)s3)cc2)c2ccc(-c3ccc(C(F)(F)F)cc3)cc2c1	P2RY14	ligand displacement in cells, flow cytometry		2.04
O=C(NO)c1ccc(Cn2cnc3c(Nc4cccc([N+](=O)[O-])c4)ncnc32)cc1	Histone deacetylase 3 (HDAC3, Homo sapiens, UniProt O15379)	enzyme activity, inhibitor, fluorescence		< 0.002
NCC(=O)O	ltaE (Escherichia coli, UniProt P75823)	enzyme activity, inhibitor		1900
O=C(O)c1cc(-c2ccc(-n3nncc3CCOP(=O)(O)O)cc2)c2ccc(-c3ccc(C(F)(F)F)cc3)cc2c1	P2RY14	ligand displacement in cells, flow cytometry		0.157
C#Cc1cnc(Nc2ccnc(CO)c2)nc1Nc1ccccc1S(C)(=O)=NC#N (stereo not shown)	IRAK4	enzyme activity, inhibitor, radiometric		0.00447
C=CCn1c(=O)c2cnc(Nc3ccc(N4CCN(C)CC4)cc3)nc2n1-c1ccc2c(n1)[C@@](O)(CC)CC2	CYP2D6	enzyme activity, inhibitor		50
c1coc(-c2n[nH]cc2-c2ccnc3ccccc23)c1	TGFBR1	enzyme activity, inhibitor, radiometric		1.1
OCc1ccc(Nc2ncc(Cl)c(Nc3ccccc3-c3nccs3)n2)cc1	IRAK4	enzyme activity, inhibitor, radiometric		0.0264
Cc1ccc(OCC(=O)N[C@@H](Cc2c[nH]c3ccccc23)C(=O)OC(C)C)cc1	P2RY14	cAMP, antagonist		0.0012
Oc1ccccc1-c1n[nH]cc1-c1ccnc2ccccc12	TGFBR1	enzyme activity, inhibitor, radiometric		7.4
CNC(=O)c1ccccc1Nc1nc(Nc2ccc(CO)cc2)ncc1Cl	IRAK4	enzyme activity, inhibitor, radiometric		0.00249
CC(C)OC(=O)[C@H](Cc1c[nH]c2ccccc12)NC(=O)c1ccc2nccnc2c1	P2RY14	cAMP, antagonist		0.0098
